We go through 25 compounds from ChEMBL document CHEMBL4219151, “Piperidinyl Ureas Chemically Control Defective in Cullin Neddylation 1 (DCN1)-Mediated Cullin Neddylation” (J Med Chem, 2018).

Values after ≈ are worked out from the molar mass of the structure shown.

Data set [1] is described as follows: Permeability of the compound at 10 uM by PAMPA. The data set is classed as ADME. The following applies: for Papp at 10 µM: PAMPA, read-out: permeability; for permeability: pampa, 10 µM. Summed up:
(§1)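 Measured in triplicate within at least one experiment; values reported as mean ± standard deviation.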
Background: PAMPA measures passive passage across an artificial lipid membrane.

The target in the next data set is DCN1-like protein 1 (Homo sapiens, UniProt Q96GG9).
Data set [2] is described as follows: Solubility of the compound at pH 7.4 after 18 hrs by UV-spectroscopy. It counts as physicochemical. The following applies: buffer. Summed up:
as §1

Chain of DCN1-like protein 1 (Q96GG9 whole entry): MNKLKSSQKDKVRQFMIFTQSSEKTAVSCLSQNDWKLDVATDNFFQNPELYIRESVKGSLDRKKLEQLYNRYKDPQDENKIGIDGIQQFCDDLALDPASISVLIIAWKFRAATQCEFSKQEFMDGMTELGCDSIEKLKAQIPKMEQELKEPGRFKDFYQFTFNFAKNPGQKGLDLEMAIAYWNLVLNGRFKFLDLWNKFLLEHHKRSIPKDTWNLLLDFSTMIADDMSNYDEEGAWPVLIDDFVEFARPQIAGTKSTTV

As a reminder, the IC50 is the concentration that inhibits the measured activity by half. A high value points to weaker potency in that assay. One may read the solubility as the dissolved amount per volume that the medium holds. Consider `O=C(Nc1cccc(CN2CCOCC2)c1)NC1CCN(Cc2ccccc2)CC1`, for which the Papp at 10 µM in data set [1] stood at 220 ×10⁻⁶ cm/s. Moreover, at DCN1-like protein 1, the IC50 was > 67 µM. This compound also yielded a solubility at 18 h in data set [2] of 75 µM (≈ 30.6 µg/mL).
For the compound `COc1cccc(NC(=O)NC2CCN(Cc3ccccc3)CC2)c1`, at DCN1-like protein 1, the IC50 is > 67 µM.
Take `O=C(Nc1cccc(C(F)(F)F)c1)NC1CCN(C(=O)c2ccccc2)CC1`: in data set [1], the Papp at 10 µM amounted to 910 ×10⁻⁶ cm/s. Besides, the IC50 against DCN1-like protein 1 was > 67 µM. In data set [2], the solubility at 18 h was 2.8 µM (≈ 1.1 µg/mL).
For the compound `CSc1cccc(NC(=O)NC2CCN(Cc3ccccc3)CC2)c1`, the IC50 at DCN1-like protein 1 was > 67 µM.
On to `CCCCCN1CCC(N(Cc2ccccc2)C(=O)Nc2cccc(C(F)(F)F)c2)CC1`, for which the permeability in data set [1] was 1400 ×10⁻⁶ cm/s. The compound further registered an IC50 against DCN1-like protein 1 of 0.66 µM. This compound returned a solubility at 18 h in data set [2] of 58 µM (≈ 26 µg/mL).
With `O=C(Nc1cccc(C(F)(F)F)c1)N(Cc1ccccc1)C1CCN(Cc2ccc(F)cc2)CC1`, the Papp at 10 µM in data set [1] is > 2200 ×10⁻⁶ cm/s. Besides, at DCN1-like protein 1, the IC50 came to 10 µM. Besides, the solubility at 18 h in data set [2] was found to be 0.9 µM (≈ 0.437 µg/mL).
For `O=C(Nc1cccc(C(F)(F)F)c1)N(Cc1ccccc1)C1CCN(CC2CCCCC2)CC1` the same measures were < 1 ×10⁻⁶ cm/s, 0.62 µM and 1.2 µM (≈ 0.568 µg/mL).
With `CCCN1CCC(N(CC(C)C)C(=O)Nc2cccc(C(F)(F)F)c2)CC1`, in data set [1], the permeability turned out to be 1900 ×10⁻⁶ cm/s. In addition, on DCN1-like protein 1, the IC50 is 5.8 µM. Also, the concentration in solution in data set [2] (solubility at 18 h) was 96 µM (≈ 37 µg/mL).
Turning to `Cc1cccc(CN2CCC(NC(=O)Nc3cccc(C(F)(F)F)c3)CC2)c1`, the Papp at 10 µM in data set [1] was > 2200 ×10⁻⁶ cm/s. Further, it took 6.6 µM to reach half-maximal inhibition at DCN1-like protein 1 (IC50). The compound also yielded a solubility at 18 h in data set [2] of 35 µM (≈ 13.7 µg/mL).
Consider `O=C(Nc1ccc2c(c1)OCO2)NC1CCN(Cc2ccccc2)CC1`, for which, on DCN1-like protein 1, the IC50 is > 67 µM.
Turning to `CC(C)(C)CN1CCC(N(Cc2ccccc2)C(=O)Nc2cccc(C(F)(F)F)c2)CC1`, half-maximal inhibition against DCN1-like protein 1 (IC50) was put at 0.96 µM.
For the compound `CC(C)CCN1CCC(N(Cc2ccccc2)C(=O)Nc2cccc(C(F)(F)F)c2)CC1`, the Papp at 10 µM in data set [1] was > 2200 ×10⁻⁶ cm/s. The compound further returned an IC50 against DCN1-like protein 1 of 0.79 µM. For the same compound, in data set [2], the solubility at 18 h came to 60 µM (≈ 26.9 µg/mL).
On to `Cc1cccc(NC(=O)NC2CCN(Cc3ccccc3)CC2)c1`, for which, at DCN1-like protein 1, the midpoint of inhibition, the IC50, lay at 44 µM.
Turning to `O=C(Nc1cccc(C(F)(F)F)c1)N(Cc1ccccc1)C1CCN(CC2CC2)CC1`, the Papp at 10 µM in data set [1] was > 2200 ×10⁻⁶ cm/s. On DCN1-like protein 1, this compound came in with an IC50 of 0.21 µM. In data set [2], this compound returned a solubility at 18 h of 75 µM (≈ 32.4 µg/mL).
Regarding `O=C(Nc1cccc(C(F)(F)F)c1)N(Cc1ccccc1)C1CCN(Cc2nccs2)CC1`, in data set [1], the Papp at 10 µM was found to be 310 ×10⁻⁶ cm/s. This compound came in with a solubility at 18 h in data set [2] of 6.3 µM (≈ 2.99 µg/mL).
Take `O=C(Nc1cccc(C(F)(F)F)c1)NC1CCN(Cc2ccccc2Cl)CC1`: the Papp at 10 µM in data set [1] is 830 ×10⁻⁶ cm/s. Further, the IC50 at DCN1-like protein 1 is 28 µM. The solubility at 18 h in data set [2] was found to be 0.3 µM (≈ 0.124 µg/mL).
As for `CCOc1cc(CN2CCC(N(Cc3ccccc3)C(=O)Nc3cccc(C(F)(F)F)c3)CC2)cc(Cl)c1O`, the Papp at 10 µM in data set [1] turned out to be 110 ×10⁻⁶ cm/s. Moreover, in data set [2], the solubility at 18 h was 0.4 µM (≈ 0.225 µg/mL).
Consider `O=C(Nc1cccc(I)c1)NC1CCN(Cc2ccccc2)CC1`, for which, at DCN1-like protein 1, the IC50 is > 67 µM.
With `O=C(Nc1cccc(C(F)(F)F)c1)N(Cc1ccccc1)C1CCN(Cc2ccccc2)CC1`, in data set [1], the Papp at 10 µM came out at 300 ×10⁻⁶ cm/s. In data set [2], this compound registered a solubility at 18 h of 11 µM (≈ 5.14 µg/mL).
Regarding `CCCC(=O)N1CCC(N(Cc2ccccc2)C(=O)Nc2cccc(C(F)(F)F)c2)CC1`, the Papp at 10 µM in data set [1] was > 2200 ×10⁻⁶ cm/s. Moreover, in data set [2], the solubility at 18 h is < 0.1 µM.
For `Cc1ccc(CN2CCC(NC(=O)Nc3cccc(C(F)(F)F)c3)CC2)cc1` the same measures were > 2200 ×10⁻⁶ cm/s and 14 µM (≈ 5.48 µg/mL).
For `CCCN1CCC(N(Cc2ccncc2)C(=O)Nc2cccc(C(F)(F)F)c2)CC1` the same measures were 700 ×10⁻⁶ cm/s and 85 µM (≈ 35.7 µg/mL).
With `O=C(Nc1cccc(C(F)(F)F)c1)NC1CCN(Cc2cccc(Cl)c2)CC1`, in data set [1], the permeability amounted to 1700 ×10⁻⁶ cm/s. This compound returned a solubility at 18 h in data set [2] of 0.7 µM (≈ 0.288 µg/mL).
For the compound `CC(=O)O[C@H]1CN(Cc2ccccc2)CC[C@@H]1NC(=O)Nc1cccc(C(F)(F)F)c1`, on DCN1-like protein 1, the IC50 stood at 12 µM.
As to `CCCCS(=O)(=O)N1CCC(N(Cc2ccccc2)C(=O)Nc2cccc(C(F)(F)F)c2)CC1`, the Papp at 10 µM in data set [1] is < 1 ×10⁻⁶ cm/s. Moreover, the concentration in solution in data set [2] (solubility at 18 h) was 1 µM (≈ 0.498 µg/mL).
